Screening data from PubChem.
Runt-SMMHC FRET = Runt domain-CBFb-SMMHC interaction inhibition; inhibition, % at 20 µM; 220,000 tested, 0.74% active; Cerulean-Runt/Venus-CBFb-SMMHC FRET ratio 530/480, 1 h; AID 1434; Q01196+Q13951;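 active = mean inhibition across duplicate retests at 20 µM reaching about 50%, limit read from the data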;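 also: 0% = DMSO wells and 100% = wells with excess untagged CBFb-SMMHC; inhibitors lower the FRET ratio by blocking Runt binding to CBFb-SMMHC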
RanGTP-Impb inh = inhibitors of RanGTP-importin-beta interaction, primary screen, biochemical, FRET, CFP-Ran, YFP-importin-beta, homogeneous | cell-free CFP-Ran/YFP-importin-beta FRET ratio | inhibition, % (test concentration not listed) | 300,000 tested, 1.1% active | AID 2216;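 active = more than half of the replicate wells show a fall in the fluorescence ratio signal beyond about 16%, limit read from the data, passing the limit was not always enough; inconclusive = exactly half of the replicate wells pass the set limit; inactive = fewer than half of replicates pass the limit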;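 also: 0% = DMSO wells and 100% = Ran loaded with GDP instead of GTP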
Runt-CBFb FRET = inhibitors of human RUNX1 Runt domain binding to CBFb. Cerulean-Runt/Venus-CBFb FRET ratio 530/480, 1 h. 220,000 tested, 0.46% active. AID 1496. Q01196+Q13951. inhibition, % at 20 µM;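 active = inhibition over about 50% at 20 µM in the single-dose screen, limit read from the data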;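 also: 0% = DMSO wells and 100% = excess unlabeled CBFb competitor control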
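Reagent – Venus-CBFb binding partner, 100 nM · Assay system – Cerulean-tagged RUNX1 Runt domain (FRET donor) fusion protein · Input – 100 nM per protein · Incubation – two 1 h room-temperature incubations shielded from light · Measured by – FRET fluorescence · Medium – Tris buffer pH 7.5 with salts and BSA · Benchmarks – unlabeled CBFb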
Hck-Nef inh = human Hck-Nef kinase inhibition; inhibition, % at 20 µM; 220,000 tested, 0.68% active; Recombinant Hck-YEEI plus Nef, Z-Lyte FRET kinase assay; P08631;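 active = Hck-Nef kinase inhibition above about 50%, limit read from the data; inactive = inhibition below that limit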;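 also: 0% = DMSO with Hck plus Nef and 100% = Hck alone without Nef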
Target sequence (P08631 whole entry, looked up): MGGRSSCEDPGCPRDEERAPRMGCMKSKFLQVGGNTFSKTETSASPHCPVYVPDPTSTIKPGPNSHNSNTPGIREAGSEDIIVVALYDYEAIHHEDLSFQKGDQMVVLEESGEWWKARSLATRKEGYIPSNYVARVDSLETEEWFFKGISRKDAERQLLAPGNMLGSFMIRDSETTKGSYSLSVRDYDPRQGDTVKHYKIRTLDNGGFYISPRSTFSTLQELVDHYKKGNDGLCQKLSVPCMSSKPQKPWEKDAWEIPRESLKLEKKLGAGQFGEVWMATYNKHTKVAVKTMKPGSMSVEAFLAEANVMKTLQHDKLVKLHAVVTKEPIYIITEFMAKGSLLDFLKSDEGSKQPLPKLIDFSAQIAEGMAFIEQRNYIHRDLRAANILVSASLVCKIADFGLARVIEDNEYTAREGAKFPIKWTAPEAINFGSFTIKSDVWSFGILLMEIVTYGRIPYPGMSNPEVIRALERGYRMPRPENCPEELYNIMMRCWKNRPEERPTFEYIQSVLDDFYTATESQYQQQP
Starred values were filed as active, the others as inactive; ? = inconclusive; . = not tested or not shown; ! = a repeat was not active. Shown are actives, neighbours in structure and some others; about 1.9% of the full set was active somewhere.

SMILES | Runt-SMMHC FRET | RanGTP-Impb inh | Runt-CBFb FRET | Hck-Nef inh
CCC(C)NS(=O)(=O)c1ccc(S(=O)(=O)N2CCCC3(CCCCC3)C2)cc1 (stereo unspecified) | 2 | -2 | -1 | -12
COc1ccc(NC(=O)Cn2nnc(C(=O)NCc3ccc4c(c3)OCO4)c2N)c(OC)c1 | . | -2 | . | .
COc1cc(/C=N/NC(N)=O)ccc1OCC(=O)Nc1cc(C)c(C)cc1Br | -1 | -1 | 3 | 25
O=C1CC(=C2c3ccccc3-c3ccccc32)C(=O)N1CCN1CCN(c2cccc(Cl)c2)CC1 | . | 8 | . | 0
OCCCNc1c2ccccc2nc2ccccc12 | . | 51* | . | .
CCC1CN(C(=O)N2CCC(C(=O)NCCc3ccc(OC)cc3OC)CC2)c2ccccc2O1 (stereo unspecified) | . | -1 | . | .
CC(=O)N1CCN(c2nc(-c3ccco3)c3c(c2C#N)CC(C)(C)SC3)CC1 | -42 | 16* | -12 | 6
Clc1ccc(-c2cn3c(n2)-c2ccccc2C3)cc1Cl | 2 | 3 | 3 | 2
O=C(O)c1c2c(nc3ccccc13)/C(=C/c1c(F)cccc1F)CCC2 | . | 75* | . | .
O=C(Cc1ccc(Br)cc1)Nc1ccccc1Cl | -4 | 2 | -2 | 2
CCCc1cc2c(cc1NC(=O)c1ccco1)OCO2 | -1 | 3 | 1 | -2
O=C(COC(=O)[C@@H]1CC(O)CN1S(=O)(=O)c1ccc2c(c1)OCCO2)NCc1ccc(F)cc1 (stereo partly specified) | -1 | 5 | 0 | 2
CS(=O)(=O)c1ccc(Cl)c(NC(=O)COC(=O)CCCN2C(=O)c3cccc4cccc(c34)C2=O)c1 | . | 25* | . | .
CCN(C(=O)CN1C(=O)COc2ccc(S(=O)(=O)N3CCCCCC3)cc21)c1cccc(C)c1 | . | 6 | . | .
CCOCCCn1c(=N)c(C(N)=S)cc2c(=O)n3cccc(C)c3nc21 | . | 173* | 18 | 19
COc1cc(/C=C(\C#N)C(=O)NCc2cccs2)ccc1O | 58* | 4 | 23 | -2
CN1CCc2c(sc(NC(=O)c3ccco3)c2C(N)=O)C1 | . | 83* | . | .
COC(=O)c1ccc(OC(=O)C23CCC(C)(C(=O)O2)C3(C)C)cc1 (stereo unspecified) | -1 | -1 | 0 | 18
CCOC(=O)Cc1csc(NC(=O)c2c(O)c3c(n(CC(C)C)c2=O)CCCC3)n1 | -1 | 1 | 3 | 2
CCN(CC)CCNC(=O)CCc1c(C)nc2c(c(C)nn2-c2ccc(C)c(C)c2)c1C | . | 4 | . | .
COc1cc2c(cc1OC)CN(CC(=O)Nc1cccc(C)c1)CC2 | 21 | 32* | 7 | 2
Cc1c(NC(=S)N/N=C/c2ccc(N(C)C)cc2)c(=O)n(-c2ccccc2)n1C | 62* | 8 | 24 | 42
Nc1c2ccccc2nc2ccccc12 | 82* | 175* | 10 | 93*
N#C/C(=C\c1c(N2CCC(C(N)=O)CC2)nc2ccccn2c1=O)C(=O)NCc1ccco1 | 107* | 8 | 128* | 3
COc1ccc(-n2c(O)c(/C=N/NS(=O)(=O)c3ccc(C)cc3)c3ccccc3c2=O)cc1OC | -68 | 0 | -12 | -22
SMILES | Runt-SMMHC FRET | RanGTP-Impb inh | Runt-CBFb FRET | Hck-Nef inh
CCOC(=O)c1cc2c(=O)n3cccc(C)c3nc2n(C)c1=N | 38 | . | 12 | 148*
O=C(Nc1c(C(=O)N2CCOCC2)cnn1-c1ccccc1Cl)c1ccco1 | 0 | 0 | -2 | 7
CC(C)COC(=O)C(C#N)c1nc2ccccc2nc1N1CCN(Cc2ccccc2)CC1 (stereo unspecified) | 53 | ? | 27 | -2
Cc1ccn2cc(CCNC(=O)COc3ccccc3)nc2c1 | 0 | -5 | 0 | 9
CCOC(=O)N/N=C/c1ccc(N(CC)CC)cc1O | 1 | 3 | 2 | 7
Cn1c2ccccc2c(=O)c2ccc(C#CC3(O)CCCCC3)cc21 | . | 165* | . | .
CNC(=O)c1cc2c(=O)n3cccc(C)c3nc2n(C(C)C)c1=N | 60* | 184* | 19 | 172*
CCn1ccnc1CN(C)Cc1cn(-c2ccccc2)nc1-c1ccc(OC)cc1F | 3 | ? | 1 | 4
N=c1c(S(=O)(=O)c2ccc(Cl)cc2)cc2c(=O)n3ccccc3nc2n1CC1CCCO1 (stereo unspecified) | . | 112* | . | .
COc1ccc(C2C3=C(CC(C)(C)CC3=O)Nc3c2c(=O)[nH]c2nc(C)nn32)cc1 (stereo unspecified) | 135* | 46* | 87* | 4
O=C1N/C(=C/c2ccc(N3CCOCC3)o2)C(=O)N1c1ccccc1 | 20 | . | 34 | -2
CN(C)Cc1c(O)ccc2cc(-c3nc4ccccc4n3C)c(=O)oc12 | . | 132* | . | .
CC(=O)NNc1cc(N2CCOCC2)nc(N2CCOCC2)n1 | 86* | 83* | 49 | 19
N#CC1=C(N)Oc2cc(N)ccc2C1c1ccccc1Cl (stereo unspecified) | . | 133* | . | .
CN(CC(=O)Nc1ccc(Cl)cc1)C(=O)CCc1nc2sc3c(c2c(=O)[nH]1)CCCC3 | . | 4 | . | .
O=c1oc2c3c4c(cc2c2c1CCC2)OCCN4CCC3 | 53* | . | 83* | 97*
Clc1ccsc1-c1csc(-c2cccnc2)n1 | -4 | 37* | -3 | 1
Cc1ccc2nc(/C(C#N)=C/c3ccc(O)c(O)c3)[nH]c2c1 | . | 28* | . | .
COCCOC(=O)c1cc(C(=O)c2cc(F)ccc2O)coc1=N | 120* | 31* | 40 | 5
Cc1ccc2nc3c(cc(C(=O)NCc4ccco4)c(=N)n3C3CCCC3)c(=O)n2c1 | . | 187* | . | .
CC1=C(C(=O)OCC2CCCO2)C(c2ccncc2)C2=C(CC(C)(C)CC2=O)N1 (stereo unspecified) | 86* | ? | 42 | 27
COc1cc2nc(N3CCN(C(=O)c4ccco4)CC3)nc(N)c2cc1OC | -1 | 25*! | 0 | 2
CCC1CCCCN1C(=O)c1ccc([N+](=O)[O-])o1 (stereo unspecified) | . | 0 | . | .
COc1cc2nc(N3CCN(C(=O)C4COc5ccccc5O4)CC3)nc(N)c2cc1OC (stereo unspecified) | 1 | -1 | -2 | 0
CCOC(=O)c1c(NC(=O)Cn2nc(C(F)(F)F)cc2C)sc(C)c1C | -2 | 3 | -4 | 2
SMILES | Runt-SMMHC FRET | RanGTP-Impb inh | Runt-CBFb FRET | Hck-Nef inh
COCC(C)OC(=O)C(C#N)c1nc2ccccc2nc1N1CCN(Cc2ccccc2)CC1 (stereo unspecified) | 72* | 7 | 44 | 2
CCCc1ccc(-c2cc(C(=O)Nc3ccc([N+](=O)[O-])cn3)c3ccccc3n2)cc1 | 3 | -1 | 4 | 2
COC(=O)C1=CN(c2cc(C)cc(C)c2)C=C(C(=O)OC)C1c1ccc(OC)c(O)c1 | . | -2 | . | .
CCc1ccc(/C=C2\Oc3c(ccc(O)c3CN3CCN(C)CC3)C2=O)cc1 | 81* | ? | -10 | -18
CN(C)/C=C/c1c([N+](=O)[O-])c2ccc(O)cc2n1-c1ccccc1 | 4 | 1 | 7 | 104*
Cc1cccn2c(=O)c3cc(C#N)c(=N)n(CC4CCCO4)c3nc12 (stereo unspecified) | . | . | . | 26
N#CC1=C(N)Oc2cc(N)ccc2C1c1ccc(F)cc1F (stereo unspecified) | . | 125* | . | .
Cc1nc2ccn(Cc3ccccc3)c(=O)c2cc1C(=O)N1CCN(c2ccc(F)cc2)CC1 | . | 69* | . | .
CCc1ccc2[nH]cc(S(=O)(=O)c3ccc(C)c(C)c3)c(=O)c2c1 | . | -1 | . | .
Cc1cc2c3c(ccc(C)c3n1)N=CN2c1ccccc1 | 60* | 92* | 65* | 2
COc1ccc(C(=O)/C=C/Nc2ccc(S(=O)(=O)Nc3nc(C)cc(C)n3)cc2)cc1OC | 67* | 3 | 44 | 23
